Results as given in ChEMBL document CHEMBL1166007, “Anti-AIDS agents 82: synthesis of seco-(3'R,4'R)-3',4'-di-O-(S)-camphanoyl-(+)-cis-khellactone (DCK) derivatives as novel anti-HIV agents” (Bioorg Med Chem, 2010).
Active and inactive are the calls of the source. The rule behind the calls is not given here.

Tests used:
[1] = tested on: Human immunodeficiency virus 1; assay: Antiviral activity against HIV1 NL4-3 infected in human MT4 cells assessed as inhibition of viral p24 antigen production after 4 days by ELISA; assay type: functional, organism-based; settings: Human immunodeficiency virus 1, NL4-3, MT4, 96 h
Method in brief: (§1)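 HIV-1 NL4-3 or RTMDR (multi-RT inhibitor-resistant) virus infected MT-4 cells at MOI 0.001 in 96-well culture. On day 4 post-infection, culture supernatants were collected and p24 was measured by ELISA. TI = IC50/EC50. Values are averages of at least three separate experiments. Top tested concentration 20 μM.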

MT4 = assay: Cytotoxicity against human MT4 cells after 4 days by XTT assay; assay type: cell-based; settings: MT4, 96 h
[2] = Therapeutic index, ratio of IC50 for human MT4 cells to EC50 for HIV1 NL4-3 infected in human MT4 cells; assay type: cell-based; settings: read-out: Ratio IC50/EC50; method in brief: as §1
[3] = tested on: Human immunodeficiency virus 1; assay: Antiviral activity against HIV1 3B infected in […] assessed as inhibition of viral p24 antigen production at 20 uM after 6 days by ELISA; assay type: functional, organism-based
Method in brief: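 Human T-cell MT-2 line kept with L-glutamine at 37 °C and 5% CO2. Compounds were dissolved in DMSO and screened at final 100, 20, 4 and 0.8 μg/mL, with a highest tested concentration of 20 μM. Wells received […] at 3 × 10^5 cells/mL plus HIV-1 IIIB inoculum of 125 TCID50. Medium was changed on days 1 and 4. Supernatant p24 was measured by antigen capture on day 6.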

MT2 = assay: Cytotoxicity against human MT2 cells after 6 days by XTT assay; assay type: cell-based; settings: MT2, 144 h
[4] = tested on: Human immunodeficiency virus; assay: Antiviral activity against multi-RT inhibitor-resistant HIV infected in human MT4 cells assessed as inhibition of viral p24 antigen production after 4 days by ELISA; assay type: functional, organism-based; settings: Human immunodeficiency virus 1, MT4, 96 h; method in brief: as §1
[5] = tested on: Human immunodeficiency virus 1; assay: Antiviral activity against HIV1 3B infected in human MT2 cells assessed as inhibition of viral p24 antigen production after 6 days by ELISA; assay type: functional, organism-based; settings: Human immunodeficiency virus 1, 3B, MT2, 144 h
Method in brief: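 Human T-cell MT-2 line kept with L-glutamine at 37 °C and 5% CO2. Compounds were dissolved in DMSO and screened at final 100, 20, 4 and 0.8 μg/mL, with a highest tested concentration of 20 μM. Medium was changed on days 1 and 4. Supernatant p24 was measured by antigen capture on day 6.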

[6] = Therapeutic index, ratio of IC50 for human MT2 cells to EC50 for HIV1 3B infected in human MT2 cells; assay type: cell-based; settings: read-out: Ratio IC50/EC50
[7] = Therapeutic index, ratio of IC50 for human MT4 cells to EC50 for multi-RT inhibitor-resistant HIV infected in human MT4 cells; assay type: cell-based; settings: read-out: Ratio IC50/EC50; method in brief: as §1

Structure (SMILES) | EC50 [1] | IC50 (MT4) | selectivity ratio [2] | inhibition [3] | IC50 (MT2) | EC50 [4] | EC50 [5] | selectivity ratio [6] | selectivity ratio [7]
COc1ccc(N(Cc2c(OC(C)C)ccc3c(C)cc(=O)oc23)C(=O)[C@@]23CC[C@@](C)(C(=O)O2)C3(C)C)cc1 | 4.69 µM | 34.7 µM | 15 | – | – | – | – | – | –
Cc1cc(=O)oc2c([C@H](COC(=O)[C@@]34CC[C@@](C)(C(=O)O3)C4(C)C)OC(=O)[C@@]34CC[C@@](C)(C(=O)O3)C4(C)C)c(OC(C)C)ccc12 | > 20 µM | 20 µM | – | inactive | 39.2 µM | 20 µM | – | – | –
CCOc1ccc2c(C)cc(=O)oc2c1COC(=O)[C@@]12CC[C@@](C)(C(=O)O1)C2(C)C | > 32.3 µM | 60.3 µM | 1.87 | – | – | – | – | – | –
CC(=O)c1ccc2c(c1C)[C@@H](OC(=O)[C@@]13CC[C@@](C)(C(=O)O1)C3(C)C)[C@@H](OC(=O)[C@@]13CC[C@@](C)(C(=O)O1)C3(C)C)C(C)(C)O2 | – | – | – | inactive | 39.6 µM | – | – | – | –
Cc1cc(=O)oc2c(CN(C)C(=O)[C@@]34CC[C@@](C)(C(=O)O3)C4(C)C)c(OC(C)C)ccc12 | 5.66 µM | 56.6 µM | 8 | – | – | – | – | – | –
COC(=O)COc1ccc2c(C)cc(=O)oc2c1COC(=O)[C@@]12CC[C@@](C)(C(=O)O1)C2(C)C | > 44.6 µM | 54.5 µM | 1.22 | – | – | – | – | – | –
Cc1cc(=O)oc2c3c(ccc12)OC(C)(C)[C@H](OC(=O)[C@@]12CC[C@@](C)(C(=O)O1)C2(C)C)[C@@H]3OC(=O)[C@@]12CC[C@@](C)(C(=O)O1)C2(C)C | – | – | – | – | 39.2 µM | – | 126 nM | 301 | –
CCc1cc(=O)c2ccc3c(c2o1)[C@@H](OC(=O)[C@@]12CC[C@@](C)(C(=O)O1)C2(C)C)[C@@H](OC(=O)[C@@]12CC[C@@](C)(C(=O)O1)C2(C)C)C(C)(C)O3 | 0.08 µM | 9.27 µM | – | – | – | 0.133 µM | – | – | 69.9
Cc1cc(=O)oc2c([C@H](C)OC(=O)[C@@]34CC[C@@](C)(C(=O)O3)C4(C)C)c(OC(C)C)ccc12 | > 20 µM | 20 µM | – | inactive | 56.5 µM | 20 µM | – | – | –
CCOc1c(C(C)=O)ccc2c1[C@@H](OC(=O)[C@@]13CC[C@@](C)(C(=O)O1)C3(C)C)[C@@H](OC(=O)[C@@]13CC[C@@](C)(C(=O)O1)C3(C)C)C(C)(C)O2 | – | – | – | – | 39.6 µM | – | 190 nM | 208 | –
COc1ccc2c(C)cc(=O)oc2c1COC(=O)[C@@]12CC[C@@](C)(C(=O)O1)C2(C)C | > 36.6 µM | 62.4 µM | 1.71 | – | – | – | – | – | –
Cc1cc(=O)oc2c(CSC(=O)[C@@]34CC[C@@](C)(C(=O)O3)C4(C)C)c(OC(C)C)ccc12 | 4.67 µM | 56.2 µM | 12 | – | – | – | – | – | –
Cc1cc(=O)oc2c(CNC(=O)[C@@]34CC[C@@](C)(C(=O)O3)C4(C)C)c(OC(C)C)ccc12 | > 25 µM | 25 µM | 1 | – | – | – | – | – | –
Cc1cn([C@H]2CC(N=[N+]=[N-])[C@@H](CO)O2)c(=O)[nH]c1=O (single isomer, unassigned) [ZIDOVUDINE] | – | – | – | – | – | – | 44 nM | – | –
Cc1cc(=O)oc2cc(OC(C)(C)[C@@H](COC(=O)[C@@]34CC[C@@](C)(C(=O)O3)C4(C)C)OC(=O)[C@@]34CC[C@@](C)(C(=O)O3)C4(C)C)ccc12 | > 20 µM | 20 µM | – | inactive | 39.2 µM | 20 µM | – | – | –
